Assay: Safety and tolerability
Assay type: in vivo, human
Procedure, shortened: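 Patients had advanced solid tumours and ECOG PS 0–1. AEs were graded by NCI CTCAE v4.03 and monitored from the first dose of any study drug until 30–40 days after the last dose. The safety population was all patients receiving at least one pevonedistat dose.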

[1] = Pevonedistat 8 mg m^−2 + fluconazole (n = 13)
[2] = Pevonedistat 8 mg m^−2 + itraconazole (n = 13)
[3] = Pevonedistat 15 mg m^−2 + itraconazole (n = 6)
[4] = Pevonedistat 20 mg m^−2 + itraconazole (n = 19)
[5] = Pevonedistat + itraconazole, total (n = 38)
[6] = across all study groups, N = 51

NS(=O)(=O)OC[C@@H]1C[C@@H](n2ccc3c(N[C@H]4CCc5ccccc54)ncnc32)C[C@@H]1O [Pevonedistat]
Patients who discontinued study treatment due to AEs (N = 51): 12% | Abdominal pain, patients with AE [1]: 1 (8) n (%) | Anaemia, patients with AE [1]: 3 (23) n (%) | Asthenia, patients with AE [1]: 3 (23) n (%) | Constipation, patients with AE [1]: 3 (23) n (%) | Cough, patients with AE [1]: 2 (15) n (%) | Decreased appetite, patients with AE [1]: 4 (31) n (%) | Dehydration, patients with AE [1]: 1 (8) n (%) | Diarrhoea, patients with AE [1]: 0 n (%) | Dizziness, patients with AE [1]: 1 (8) n (%) | Dyspnoea, patients with AE [1]: 2 (15) n (%) | Fatigue, patients with AE [1]: 3 (23) n (%) | Headache, patients with AE [1]: 3 (23) n (%) | Hypokalaemia, patients with AE [1]: 0 n (%) | Hyponatraemia, patients with AE [1]: 2 (15) n (%) | Nausea, patients with AE [1]: 3 (23) n (%) | Vomiting, patients with AE [1]: 3 (23) n (%) | Abdominal pain, patients with AE [2]: 3 (23) n (%) | Anaemia, patients with AE [2]: 3 (23) n (%) | Asthenia, patients with AE [2]: 2 (15) n (%) | Constipation, patients with AE [2]: 2 (15) n (%) | Cough, patients with AE [2]: 4 (31) n (%) | Decreased appetite, patients with AE [2]: 3 (23) n (%) | Dehydration, patients with AE [2]: 3 (23) n (%) | Diarrhoea, patients with AE [2]: 4 (31) n (%) | Dizziness, patients with AE [2]: 2 (15) n (%) | Dyspnoea, patients with AE [2]: 1 (8) n (%) | Fatigue, patients with AE [2]: 3 (23) n (%) | Headache, patients with AE [2]: 0 n (%) | Hypokalaemia, patients with AE [2]: 2 (15) n (%) | Hyponatraemia, patients with AE [2]: 1 (8) n (%) | Nausea, patients with AE [2]: 1 (8) n (%) | Vomiting, patients with AE [2]: 2 (15) n (%) | Abdominal pain, patients with AE [3]: 1 (17) n (%) | Anaemia, patients with AE [3]: 2 (33) n (%) | Asthenia, patients with AE [3]: 0 n (%) | Constipation, patients with AE [3]: 0 n (%) | Cough, patients with AE [3]: 0 n (%) | Decreased appetite, patients with AE [3]: 1 (17) n (%) | Dehydration, patients with AE [3]: 2 (33) n (%) | Diarrhoea, patients with AE [3]: 1 (17) n (%) | Dizziness, patients with AE [3]: 1 (17) n (%) | Dyspnoea, patients with AE [3]: 2 (33) n (%) | Fatigue, patients with AE [3]: 1 (17) n (%) | Headache, patients with AE [3]: 0 n (%) | Hypokalaemia, patients with AE [3]: 2 (33) n (%) | Hyponatraemia, patients with AE [3]: 1 (17) n (%) | Nausea, patients with AE [3]: 0 n (%) | Vomiting, patients with AE [3]: 1 (17) n (%) | Abdominal pain, patients with AE [4]: 2 (11) n (%) | Anaemia, patients with AE [4]: 6 (32) n (%) | Asthenia, patients with AE [4]: 2 (11) n (%) | Constipation, patients with AE [4]: 3 (16) n (%) | Cough, patients with AE [4]: 1 (5) n (%) | Decreased appetite, patients with AE [4]: 4 (21) n (%) | Dehydration, patients with AE [4]: 2 (11) n (%) | Diarrhoea, patients with AE [4]: 6 (32) n (%) | Dizziness, patients with AE [4]: 4 (21) n (%) | Dyspnoea, patients with AE [4]: 3 (16) n (%) | Fatigue, patients with AE [4]: 8 (42) n (%) | Headache, patients with AE [4]: 6 (32) n (%) | Hypokalaemia, patients with AE [4]: 3 (16) n (%) | Hyponatraemia, patients with AE [4]: 2 (11) n (%) | Nausea, patients with AE [4]: 2 (11) n (%) | Vomiting, patients with AE [4]: 6 (32) n (%) | Abdominal pain, patients with AE [5]: 6 (16) n (%) | Anaemia, patients with AE [5]: 11 (29) n (%) | Asthenia, patients with AE [5]: 4 (11) n (%) | Constipation, patients with AE [5]: 5 (13) n (%) | Cough, patients with AE [5]: 5 (13) n (%) | Decreased appetite, patients with AE [5]: 8 (21) n (%) | Dehydration, patients with AE [5]: 7 (18) n (%) | Diarrhoea, patients with AE [5]: 11 (29) n (%) | Dizziness, patients with AE [5]: 7 (18) n (%) | Dyspnoea, patients with AE [5]: 6 (16) n (%) | Fatigue, patients with AE [5]: 12 (32) n (%) | Headache, patients with AE [5]: 6 (16) n (%) | Hypokalaemia, patients with AE [5]: 7 (18) n (%) | Hyponatraemia, patients with AE [5]: 4 (11) n (%) | Nausea, patients with AE [5]: 3 (8) n (%) | Vomiting, patients with AE [5]: 9 (24) n (%) | Abdominal pain, patients with AE (Total (N = 51)): 7 (14) n (%) | Anaemia, patients with AE (Total (N = 51)): 14 (27) n (%) | Asthenia, patients with AE (Total (N = 51)): 7 (14) n (%) | Constipation, patients with AE (Total (N = 51)): 8 (16) n (%) | Cough, patients with AE (Total (N = 51)): 7 (14) n (%) | Decreased appetite, patients with AE (Total (N = 51)): 12 (24) n (%) | Dehydration, patients with AE (Total (N = 51)): 8 (16) n (%) | Diarrhoea, patients with AE (Total (N = 51)): 11 (22) n (%) | Dizziness, patients with AE (Total (N = 51)): 8 (16) n (%) | Dyspnoea, patients with AE (Total (N = 51)): 8 (16) n (%) | Fatigue, patients with AE (Total (N = 51)): 15 (29) n (%) | Headache, patients with AE (Total (N = 51)): 9 (18) n (%) | Hypokalaemia, patients with AE (Total (N = 51)): 7 (14) n (%) | Hyponatraemia, patients with AE (Total (N = 51)): 6 (12) n (%) | Nausea, patients with AE (Total (N = 51)): 6 (12) n (%) | Vomiting, patients with AE (Total (N = 51)): 12 (24) n (%) | Drug‐related AE: anaemia, patients [6]: 6% | Drug‐related AE: decreased appetite, patients [6]: 6% | Drug‐related AE: diarrhoea, patients [6]: 10% | Drug‐related AE: fatigue, patients [6]: 6% | Drug‐related AE: increased AST, patients [6]: 6% | Drug‐related AE: nausea, patients [6]: 8% | Drug‐related AE: pruritus, patients [6]: 6% | Drug‐related AE: vomiting, patients [6]: 12% | Patients who died during Part A (not related to study drug) (safety population, N = 51): 14% | Patients who experienced at least one drug‐related AE (safety population, N = 51): 55% | Patients with at least one grade ≥3 AE (safety population, N = 51): 43% | Patients with serious AEs (not deemed drug‐related) (safety population, N = 51): 25% | Patients who experienced at least one AE (safety population, N = 51, all study groups): 98%

— publication PMC6595297 (British Journal of Clinical Pharmacology, 2019)
